Records with an inconclusive call do not appear.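 How the source made its calls, unless noted: active means cell viability at or below a set limit in both duplicate runs, the limit being the all-compound median minus 4 SD (cut at about 23% in these data, passing the limit was not always enough); inconclusive means no clear call, values can overlap the other calls; inactive means the rest.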
Assays:
[1] = S. cerevisiae growth inhibition in permissive medium (OD615), pilot counter-assay for S. cerevisiae lifespan shortening project, permissive growth control (AID 705;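 active means growth inhibition above 25% in both replicates, a cutoff set 3 SD above the mean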); conditions: OD615, 24 h, at 10 µM, active compounds read high
Procedure, shortened: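 System: Engineered DeaD yeast | Buffer or medium: SC raffinose/galactose permissive medium | Incubation: Cells pre-grown 4 h, then 24 h compound exposure, 30 °C humidified | Measured by: Absorbance (optical density) at 615 nm | Read-out: Reduction in yeast growth (OD615)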

[2] = S. cerevisiae growth inhibition in restrictive medium, OD615, pilot screen, restrictive growth control, yeast lifespan reduction project (AID 706;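 active means growth inhibition above a set limit, 3 SD over mean compound inhibition, in both replicates, cut at about 43% in these data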;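 further: modified DeaD lifespan yeast strain shifted to restrictive glucose medium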); conditions: OD615, 48 h, at 10 µM, active compounds read high
Procedure, shortened: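 Material: modified S. cerevisiae; Medium: glucose-based CSMM-D restrictive medium; Compound dosing: one concentration, 10 µM final, 0.25% DMSO; Incubation: 48 h compound exposure at 30 °C; Measured by: OD615.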

[3] = doxorubicin toxicity protection in MRP-1 cells – H69AR cells, CellTiter-Glo, duplicate, MRP-1 activator project, pilot screen (AID 807;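 active means viability increase at or above a cutoff of the median across tested compounds plus 3 SD, cut at about 8.5% in these data, passing the limit was not always enough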;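 further: compound pretreatment 18-22 h then 72 h combined with doxorubicin; 0% = doxorubicin alone and 100% = vehicle without doxorubicin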); conditions: H69AR viability with doxorubicin, CellTiter-Glo luminescence; at 10 µM; active compounds read high
[4] = viability of HCT116 without oncogenic beta-catenin – human colon tumor cells, pilot screen (AID 823); conditions: HCT116 beta-catenin knockout viability, CellTiter-Glo, 60 h; at 10 µM; active compounds read low;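 further: 0% = wells killed by 20 µM Hyamine and 100% = untreated DMSO cell wells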
[5] = viability of PTEN-null HCT116 cells – cell-based, HCT116 clonal line, CellTiter-Glo, pilot screen (AID 824;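 active means viability at or below 27.92% in each of two runs, the all-compound median minus 4 SD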;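 further: 0% = 20 µM Hyamine control and 100% = vehicle cell control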); conditions: HCT116 PTEN-deleted viability, 60 h, at 10 µM, active compounds read low
[6] = RAM pathway blockade in budding yeast – dse1pr::URA3 reporter, 5-FOA selection, pilot screen (AID 869;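 active means inhibition over a set limit, the all-compound mean plus 3 SD, in both replicate runs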;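 further: 0% = DMSO wells with no growth and 100% = 10 µM 1-NA-PP1 with full growth; RAM network block rescues cells from 5-FOA so hits raise OD615 growth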); conditions: S. cerevisiae dse1pr::URA3 5-FOA growth, OD615, 2 d; at 10 µM; active compounds read high; strain carries analog-sensitive mutant Cbk1 kinase
[7] = RAM signaling pathway blockade in yeast – S. cerevisiae, Pdr1DBD-CYC8 efflux-inhibited sensitized strain, primary screen (AID 1298;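 active means RAM network inhibition above 8.4% in each of two replicates, 3 SD over the compound average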;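 further: 0% = DMSO untreated cells without growth and 100% = 10 µM 1-NA-PP1 full growth; higher means more yeast growth rescued from 5-FOA killing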); conditions: S. cerevisiae cbk1-as DSE1-URA3 strain, 5-FOA growth OD615, 2 d; at 50 µM; active compounds read high

CCCCN=C(C)C1=C(O)CSC1=O
inactive: growth inhibition [1] -1.78% | growth inhibition [2] 4.99% | viability increase [3] -1.7% | viability [4] 104% | viability [5] 99.7% | inhibition [6] 2% | RAM network inhibition [7] 3.8%

CC(=O)Nc1ccc(OC/C=C(\C)Cl)cc1
inactive: growth inhibition [1] -16.6% | growth inhibition [2] -7.54% | viability increase [3] -1.2% | viability [4] 101% | viability [5] 101% | inhibition [6] 0.895% | RAM network inhibition [7] 2.95%

Cn1c(C(=O)N2CCN(c3ccccn3)CC2)cc2c(=O)n(C)c3ccccc3c21
inactive: growth inhibition [1] 2.93% | growth inhibition [2] 16.5% | viability increase [3] -2.39% | viability [4] 102% | viability [5] 97.4% | inhibition [6] 0.875% | RAM network inhibition [7] -0.81%

COc1cccc(CNC(=O)Cn2cc3c(n2)CCCC3)c1
inactive: growth inhibition [1] -7.1% | growth inhibition [2] 4.65% | viability increase [3] 0.16% | viability [4] 100% | viability [5] 93.2% | inhibition [6] 1.44% | RAM network inhibition [7] 3.05%

O=C(CCSc1ccccc1)NCCSc1ccccn1
inactive: growth inhibition [1] -12.8% | growth inhibition [2] -12% | viability increase [3] -2.49% | viability [4] 96.3% | viability [5] 94.6% | inhibition [6] 2.69% | RAM network inhibition [7] 0.53%

CCCCC(CC)CNC(=O)c1[nH]c(C)c(C(C)=O)c1C (configuration not stated)
inactive: growth inhibition [1] 9.77% | growth inhibition [2] -2.26% | viability increase [3] -1.78% | viability [4] 41.7% | viability [5] 63.8% | inhibition [6] 1.91% | RAM network inhibition [7] 1.29%

COC(=O)c1cc(OC)c(OC)cc1NC(=O)c1c(-c2ccccc2Cl)noc1C
inactive: growth inhibition [1] 5.77% | growth inhibition [2] -2.39% | viability increase [3] -5.69% | viability [4] 66.3% | viability [5] 60.2% | inhibition [6] 1.68% | RAM network inhibition [7] 4.85%

COc1ccc2nc(NC(=O)C3CCCN3S(=O)(=O)c3ccc(C)cc3)sc2c1 (configuration not stated)
inactive: growth inhibition [1] -6.88% | growth inhibition [2] -4% | viability increase [3] -1.48% | viability [4] 69.3% | viability [5] 72% | inhibition [6] 1.23% | RAM network inhibition [7] 6.79%

COC(=O)c1ccc(OCC(O)CN(CC(C)C)CC(C)C)cc1 (configuration not stated)
inactive: growth inhibition [1] -3.55% | growth inhibition [2] -4.33% | viability increase [3] -1.4% | viability [4] 76.1% | viability [5] 86.4% | inhibition [6] 1.47% | RAM network inhibition [7] 2.82%

COC(=O)c1c(NC(=O)CSc2nnnn2-c2ccccc2)sc2c1CCC(C)C2 (configuration not stated)
inactive: growth inhibition [1] -21.3% | growth inhibition [2] -21.2% | viability increase [3] -1.07% | viability [4] 84.4% | viability [5] 78.3% | inhibition [6] 2.46% | RAM network inhibition [7] 10.1%

O=C(O)CCCC(=O)Nc1ccccc1Br
inactive: growth inhibition [1] 9.25% | growth inhibition [2] 10.5% | viability increase [3] -1.61% | viability [4] 104% | viability [5] 94.8% | inhibition [6] 1.11% | RAM network inhibition [7] 2.11%

COc1cccc(-n2c(Cc3cc(=O)[nH]c(=O)[nH]3)nnc2SCc2cccnc2)c1
inactive: growth inhibition [1] -7.23% | growth inhibition [2] -2.88% | viability increase [3] 0.52% | viability [4] 106% | viability [5] 102% | inhibition [6] 0% | RAM network inhibition [7] 0.9%

COC(=O)Cn1c(CCC(=O)O)ccc1-c1ccccc1
inactive: growth inhibition [1] -1.1% | growth inhibition [2] -4.95% | viability increase [3] -0.49% | viability [4] 102% | viability [5] 103% | inhibition [6] 0.12% | RAM network inhibition [7] 10.9%

O=C(Nc1ccc(Oc2ccccc2)cc1)c1cnc2n(c1=O)CCS2
inactive: growth inhibition [1] -16.5% | growth inhibition [2] -12.6% | viability increase [3] 5.46% | viability [4] 68.8% | viability [5] 65.9% | inhibition [6] 3.62% | RAM network inhibition [7] 8.2%

CCN(CC)S(=O)(=O)c1ccc(C(=O)OCCN2C(=O)CCC2=O)cc1
inactive: growth inhibition [1] -4.98% | growth inhibition [2] 10.3% | viability increase [3] 0.48% | viability [4] 102% | viability [5] 101% | inhibition [6] 0.755% | RAM network inhibition [7] 4.16%

CCN1CCN(CC(=O)NC2CCCCC2)C(=O)C1=O
inactive: growth inhibition [1] -14.6% | growth inhibition [2] -12.4% | viability increase [3] -0.83% | viability [4] 96.1% | viability [5] 96.3% | inhibition [6] 0.89% | RAM network inhibition [7] 2.42%

CC1=C(C(=O)OC2CCCCC2)C(c2ccco2)n2ncnc2N1 (configuration not stated)
inactive: growth inhibition [1] -9.02% | growth inhibition [2] 4.91% | viability increase [3] -1.43% | viability [4] 90.7% | viability [5] 88.8% | inhibition [6] 1.47% | RAM network inhibition [7] 5.64%

O=C(NCC1CCCO1)c1ccc2nc(N3CCCCC3)sc2c1 (configuration not stated)
inactive: growth inhibition [1] -2.59% | growth inhibition [2] -4.53% | viability increase [3] -0.46% | viability [4] 102% | viability [5] 96.8% | inhibition [6] 2.37% | RAM network inhibition [7] 1.03%

COc1ccccc1NC(=O)CSc1nnnn1C
inactive: growth inhibition [1] -4.16% | growth inhibition [2] -6.61% | viability increase [3] -1.03% | viability [4] 105% | viability [5] 96.4% | inhibition [6] 1.37% | RAM network inhibition [7] 3.12%

O=C(Nc1cnc2ccccc2c1)c1cccnc1
inactive: growth inhibition [1] 4.78% | growth inhibition [2] 0.625% | viability increase [3] -7.98% | viability [4] 103% | viability [5] 103% | inhibition [6] 1.74% | RAM network inhibition [7] -0.15%

COc1c(Cl)cc(-c2noc(C)c2C(=O)NCc2ccc3c(c2)OCO3)cc1Cl
inactive: growth inhibition [1] -16.4% | growth inhibition [2] -10.4% | viability increase [3] -1.08% | viability [4] 89% | viability [5] 84% | inhibition [6] 1.19% | RAM network inhibition [7] 4.27%

CCOC(=O)N1CCN(C(=O)Cc2ccc(Cl)cc2)CC1
inactive: growth inhibition [1] 3.9% | growth inhibition [2] -5.01% | viability increase [3] -1.27% | viability [4] 99.2% | viability [5] 95.3% | inhibition [6] 2.03% | RAM network inhibition [7] 6.67%

COc1ccc(C(c2sc3ncnn3c2O)N2CCN(c3ccccc3F)CC2)cc1OC (configuration not stated)
inactive: growth inhibition [1] 0.27% | growth inhibition [2] 11.7% | viability increase [3] 1.69% | viability [4] 103% | viability [5] 92% | inhibition [6] 1.3% | RAM network inhibition [7] 1.06%

Cc1ccc(C(=O)Nc2ccc(S(=O)(=O)N3CCN(C)CC3)cc2)o1
inactive: growth inhibition [1] -8.11% | growth inhibition [2] -0.785% | viability increase [3] -0.32% | viability [4] 104% | viability [5] 103% | inhibition [6] 1.32% | RAM network inhibition [7] 3.17%

CCN(c1cccc(C)c1)c1ncnc2nc[nH]c12
inactive: growth inhibition [1] -4.6% | growth inhibition [2] 15.6% | viability increase [3] -3.73% | viability [4] 103% | viability [5] 95.9% | inhibition [6] 0.95% | RAM network inhibition [7] 0.64%

CCC(=O)NCCc1cc2ccc(C)cc2[nH]c1=O
inactive: growth inhibition [1] -3.85% | growth inhibition [2] -15.4% | viability increase [3] -1.94% | viability [4] 110% | viability [5] 93.8% | inhibition [6] 2.58% | RAM network inhibition [7] 0.78%

CC(C)c1nc2cc3ccccc3cc2[nH]1
inactive: growth inhibition [1] -5.02% | growth inhibition [2] -20.5% | viability increase [3] -3.6% | viability [4] 73.5% | viability [5] 81.8% | inhibition [6] 0.18% | RAM network inhibition [7] 7.45%

COc1ccc(C2C3=C(CCCC3=O)Nc3nc(SCc4ccc(C(=O)O)cc4)nn32)cc1OC (configuration not stated)
inactive: growth inhibition [1] -7.69% | growth inhibition [2] -1.59% | viability increase [3] -0.88% | viability [4] 92.8% | viability [5] 95.3% | inhibition [6] 3.18% | RAM network inhibition [7] 3.48%

CCSc1nnc(NC(=O)c2c(-c3ccccc3Cl)noc2C)s1
inactive: growth inhibition [1] 0.595% | growth inhibition [2] 2.59% | viability increase [3] -1.87% | viability [4] 97.8% | viability [5] 88.2% | inhibition [6] 1.04% | RAM network inhibition [7] 8.79%

O=C1Nc2ccc(S(=O)(=O)N3CCCCCC3)c3cccc1c23
inactive: growth inhibition [1] -0.465% | growth inhibition [2] -4.72% | viability increase [3] -2.03% | viability [4] 95.2% | viability [5] 86.2% | inhibition [6] 1.57% | RAM network inhibition [7] 0.81%

CCC(O)CNc1nc(SC)nc2sc3c(c12)CCN(C)C3 (configuration not stated)
inactive: growth inhibition [1] -7.7% | growth inhibition [2] -14.2% | viability increase [3] -3.74% | viability [4] 99.2% | viability [5] 91.2% | inhibition [6] 2.08% | RAM network inhibition [7] 0.46%

O=C(NCC1(c2ccccc2)CCOCC1)c1ccc(Br)o1
inactive: growth inhibition [1] -2.18% | growth inhibition [2] -3.91% | viability increase [3] 2.31% | viability [4] 93% | viability [5] 92.3% | inhibition [6] 0.365% | RAM network inhibition [7] 2.97%

NC(=O)C1CCN(C(=O)CN(c2cccc(C(F)(F)F)c2)S(=O)(=O)c2ccccc2)CC1
inactive: growth inhibition [1] -10.2% | growth inhibition [2] -14.5% | viability increase [3] -1.48% | viability [4] 99.7% | viability [5] 94.7% | inhibition [6] 2.27% | RAM network inhibition [7] 4.31%

COc1cccc(-c2nc(CS(=O)CC(=O)NCc3ccccc3)c(C)o2)c1 (configuration not stated)
inactive: growth inhibition [1] -9.55% | growth inhibition [2] -15.4% | viability increase [3] 1.16% | viability [4] 99.5% | viability [5] 96.2% | inhibition [6] 1.11% | RAM network inhibition [7] 4.44%

O=C(C(c1ccccc1)c1ccccc1)N1CCOCC1
inactive: growth inhibition [1] -6.96% | growth inhibition [2] 1.92% | viability increase [3] -1.34% | viability [4] 100% | viability [5] 95.9% | inhibition [6] 0.87% | RAM network inhibition [7] 0.31%

Cn1c(NC(=O)c2ccccc2C(F)(F)F)cc(=O)n(C)c1=O
inactive: growth inhibition [1] -16.9% | growth inhibition [2] -8.93% | viability increase [3] -2.06% | viability [4] 95.3% | viability [5] 90.7% | inhibition [6] 0.785% | RAM network inhibition [7] -1.32%
